Active and inactive are the calls of the source. No cut-off for these calls is given here.
Key:
Mus musculus [1] = assay: Antiinflammatory activity in mouse assessed as inhibition of xylene induced ear edema; type: functional, organism-based
Mus musculus [2] = assay: Antihypertension activity in SD mouse assessed as heart rate at 92.9 mg/kg for 3 weeks; type: functional
Outline: (§1)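 Animals were assigned to groups (n = 10) and dosed for 3 weeks, with CMC-Na as the vehicle group. Systolic pressure, diastolic pressure and heart rate were recorded 1 h after the last dose using a multi-channel tail-artery blood pressure system.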

Rattus norvegicus [3] = assay: Anti-acute-inflammatory activity in rat assessed as carrageenan induced paw edema volume at 92.9 mg/kg after 1 hr; type: functional
Outline: (§2)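 Rats, n = 8 per group, with CMC-Na as the vehicle control. Paw swelling was induced with carrageenan, and edema volume (ml) was recorded hourly from 1 to 6 h. Significance was tested against the CMC-Na group.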

Rattus norvegicus [4] = assay: Anti-acute-inflammatory activity in rat assessed as carrageenan induced paw edema volume at 23.2 mg/kg after 3 hrs; type: functional; outline: as §2
Rattus norvegicus [5] = assay: Anti-acute-inflammatory activity in rat assessed as carrageenan induced paw edema volume at 92.9 mg/kg after 3 hrs; type: functional; outline: as §2
Osteoblast [6] = assay: Effect on alkaline phosphatase activity per 100 ml in SD mouse osteoblasts at 1 nmol/L after 48 hrs […]; type: functional
Rattus norvegicus [7] = assay: Anti-acute-inflammatory activity in rat assessed as carrageenan induced paw edema volume at 46.4 mg/kg after 6 hrs; type: functional; outline: as §2
Rattus norvegicus [8] = assay: Anti-acute-inflammatory activity in rat assessed as carrageenan induced paw edema volume at 92.9 mg/kg after 2 hrs; type: functional; outline: as §2
Mus musculus [9] = assay: Antihypertension activity in SD mouse assessed as systolic arterial pressure at 92.9 mg/kg for 3 weeks; type: functional, Artery; outline: as §1
Mus musculus [10] = assay: Nitric oxide level in SD mouse serum at 92.9 mg/kg for 3 weeks by nitrate reductase assay; type: functional
Outline: (§3)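 Animals were dosed for 3 weeks (n = 10) with a CMC-Na vehicle group. After the blood pressure readings, […] was drawn from the femoral artery and serum NO (µmol/L) was determined by nitrate reductase assay.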

Rattus norvegicus [11] = species: Rattus norvegicus; assay: Antiinflammatory activity in rat assessed as inhibition of Freund's adjuvant induced arthritis; type: functional, organism-based
Osteoblast [12] = assay: Effect on alkaline phosphatase activity per 100 ml in SD mouse osteoblasts at 0.1 pmol/L after 48 hrs […]
Rattus norvegicus [13] = assay: Anti-acute-inflammatory activity in rat assessed as carrageenan induced paw edema volume at 92.9 mg/kg after 5 hrs; type: functional; outline: as §2
Rattus norvegicus [14] = assay: Anti-acute-inflammatory activity in rat assessed as carrageenan induced paw edema volume at 23.2 mg/kg after 4 hrs; type: functional; outline: as §2
Rattus norvegicus [15] = species: Rattus norvegicus; assay: Anti-subacute-inflammatory activity in rat assessed as inhibition cotton pellet induced granuloma formation; type: functional, organism-based
Mus musculus [16] = assay: Antihypertension activity in SD mouse assessed as heart rate at 31 mg/kg for 3 weeks; type: functional; outline: as §1
Rattus norvegicus [17] = assay: Anti-acute-inflammatory activity in rat assessed as carrageenan induced paw edema volume at 23.2 mg/kg after 5 hrs; type: functional; outline: as §2
Mus musculus [18] = assay: Nitric oxide level in SD mouse serum at 31 mg/kg for 3 weeks by nitrate reductase assay; type: functional; outline: as §3
Rattus norvegicus [19] = assay: Anti-acute-inflammatory activity in rat assessed as carrageenan induced paw edema volume at 46.4 mg/kg after 1 hr; type: functional; outline: as §2
Rattus norvegicus [20] = assay: Anti-acute-inflammatory activity in rat assessed as carrageenan induced paw edema volume at 46.4 mg/kg after 5 hrs; type: functional; outline: as §2
Osteoblast [21] = assay: Effect on alkaline phosphatase activity per 100 ml in SD mouse osteoblasts at 10 umol/L after 48 hrs […]; type: functional
Rattus norvegicus [22] = assay: Anti-acute-inflammatory activity in rat assessed as carrageenan induced paw edema volume at 92.9 mg/kg after 4 hrs; type: functional; outline: as §2
Rattus norvegicus [23] = assay: Anti-acute-inflammatory activity in rat assessed as carrageenan induced paw edema volume at 23.2 mg/kg after 1 hr; type: functional; outline: as §2
Rattus norvegicus [24] = assay: Anti-acute-inflammatory activity in rat assessed as carrageenan induced paw edema volume at 23.2 mg/kg after 6 hrs; type: functional; outline: as §2
Rattus norvegicus [25] = assay: Anti-acute-inflammatory activity in rat assessed as carrageenan induced paw edema volume at 23.2 mg/kg after 2 hrs; type: functional; outline: as §2
Mus musculus [26] = assay: Antihypertension activity in SD mouse assessed as systolic arterial pressure at 31 mg/kg for 3 weeks; type: functional, Artery; outline: as §1
Rattus norvegicus [27] = assay: Anti-acute-inflammatory activity in rat assessed as carrageenan induced paw edema volume at 92.9 mg/kg after 6 hrs; type: functional; outline: as §2
Rattus norvegicus [28] = assay: Anti-acute-inflammatory activity in rat assessed as carrageenan induced paw edema volume at 46.4 mg/kg after 2 hrs; type: functional; outline: as §2
Rattus norvegicus [29] = assay: Anti-acute-inflammatory activity in rat assessed as carrageenan induced paw edema volume at 46.4 mg/kg after 3 hrs; type: functional; outline: as §2
Mus musculus [30] = assay: Antihypertension activity in SD mouse assessed as diastolic arterial pressure at 92.9 mg/kg for 3 weeks; type: functional, Artery; outline: as §1
Rattus norvegicus [31] = assay: Anti-acute-inflammatory activity in rat assessed as carrageenan induced paw edema volume at 46.4 mg/kg after 4 hrs; type: functional; outline: as §2
Mus musculus [32] = assay: Antihypertension activity in SD mouse assessed as diastolic arterial pressure at 31 mg/kg for 3 weeks; type: functional, Artery; outline: as §1
Osteoblast [33] = assay: Effect on alkaline phosphatase activity per 100 ml in SD mouse osteoblasts at 1 pmol/L after 48 hrs […]; type: functional
Rattus norvegicus [34] = assay: Anti-acute-inflammatory activity in rat assessed as carrageenan induced paw edema volume at 21.7 mg/kg after 2 hrs; type: functional; outline: as §2
Rattus norvegicus [35] = assay: Nitric oxide level in SD rat serum at 43.4 mg/kg for 3 weeks by nitrate reductase assay
Rattus norvegicus [36] = assay: Anti-acute-inflammatory activity in rat assessed as carrageenan induced paw edema volume at 21.7 mg/kg after 5 hrs; type: functional; outline: as §2
Rattus norvegicus [37] = assay: Anti-acute-inflammatory activity in rat assessed as carrageenan induced paw edema volume at 21.7 mg/kg after 6 hrs; type: functional; outline: as §2
Rattus norvegicus [38] = assay: Anti-acute-inflammatory activity in rat assessed as carrageenan induced paw edema volume at 21.7 mg/kg after 3 hrs; type: functional; outline: as §2
Rattus norvegicus [39] = assay: Anti-acute-inflammatory activity in rat assessed as carrageenan induced paw edema volume at 21.7 mg/kg after 1 hr; type: functional; outline: as §2
Rattus norvegicus [40] = assay: Antihypertension activity in SD rat assessed as systolic arterial pressure at 43.4 mg/kg for 3 weeks
Osteoclast [41] = assay: Increase in survival rate of SD mouse osteoclasts at 10 pmol/L to 100 nmol/L after 48 hrs by TRAP assay; type: functional, cell-based
Rattus norvegicus [42] = assay: Anti-acute-inflammatory activity in rat assessed as carrageenan induced paw edema volume at 21.7 mg/kg after 4 hrs; type: functional; outline: as §2
Rattus norvegicus [43] = assay: Antihypertension activity in SD rat assessed as heart rate at 43.4 mg/kg for 3 weeks
Osteoclast [44] = assay: Inhibition of survival rate of SD mouse osteoclasts at 100 nmol/L to 10 umol/L after 48 hrs by TRAP assay; type: functional, cell-based
Osteoclast [45] = assay: Inhibition of survival rate of SD mouse osteoclasts at 10 umol/L after 48 hrs by TRAP assay; type: functional, cell-based
Rattus norvegicus [46] = assay: Antihypertension activity in SD rat assessed as diastolic arterial pressure at 43.4 mg/kg for 3 weeks

CC(CCOc1no[n+]([O-])c1S(=O)(=O)c1ccccc1)OC(=O)CCC(=O)OCC(=O)[C@@]1(O)CC[C@H]2[C@@H]3CCC4=CC(=O)CC[C@]4(C)[C@H]3[C@@H](O)C[C@@]21C (some centres not stated)
Activity (Mus musculus [1]): Active

C[C@]12CCC(=O)C=C1CC[C@@H]1[C@@H]2[C@@H](O)C[C@@]2(C)[C@H]1CC[C@]2(O)C(=O)COC(=O)CCC(=O)OCCOCCOc1no[n+]([O-])c1S(=O)(=O)c1ccccc1
Activity (Mus musculus [2]): 379.3
Activity (Rattus norvegicus [3]): 0.12 mL
Activity (Rattus norvegicus [4]): 0.74 mL
Activity (Rattus norvegicus [5]): 0.41 mL
Activity (Osteoblast [6]): 2.97 U
Activity (Rattus norvegicus [7]): 0.92 mL
Activity (Rattus norvegicus [8]): 0.22 mL
Activity (Mus musculus [9]): 137.8 mmHg
Activity (Mus musculus [10]): 40.9 µmol/L
Activity (Rattus norvegicus [11]): Active
Activity (Osteoblast [12]): 1.89 U
Activity (Rattus norvegicus [13]): 0.8 mL
Activity (Rattus norvegicus [14]): 0.99 mL
Activity (Rattus norvegicus [15]): Dose-dependent effect
Activity (Mus musculus [16]): 360.3
Activity (Rattus norvegicus [17]): 1.12 mL
Activity (Mus musculus [18]): 31 µmol/L
Activity (Rattus norvegicus [19]): 0.13 mL
Activity (Rattus norvegicus [20]): 0.95 mL
Activity (Osteoblast [21]): 1.54 U
Activity (Rattus norvegicus [22]): 0.65 mL
Activity (Rattus norvegicus [23]): 0.1 mL
Activity (Rattus norvegicus [24]): 1.07 mL
Activity (Rattus norvegicus [25]): 0.39 mL
Activity (Mus musculus [26]): 144.5 mmHg
Activity (Mus musculus [1]): Active
Activity (Rattus norvegicus [27]): 0.81 mL
Activity (Rattus norvegicus [28]): 0.24 mL
Activity (Rattus norvegicus [29]): 0.56 mL
Activity (Mus musculus [30]): 86.9 mmHg
Activity (Rattus norvegicus [31]): 0.94 mL
Activity (Mus musculus [32]): 97.8 mmHg
Activity (Osteoblast [33]): 2.24 U

C[C@]12CCC(=O)C=C1CC[C@@H]1[C@@H]2[C@@H](O)C[C@@]2(C)[C@H]1CC[C@]2(O)C(=O)CO [HYDROCORTISONE]
Activity (Rattus norvegicus [34]): 0.25 mL
Activity (Rattus norvegicus [35]): 28 µmol/L
Activity (Rattus norvegicus [36]): 0.98 mL
Activity (Rattus norvegicus [37]): 1.02 mL
Activity (Osteoblast [6]): 2.66 U
Activity (Rattus norvegicus [38]): 0.54 mL
Activity (Rattus norvegicus [39]): 0.15 mL
Activity (Rattus norvegicus [40]): 156.7 mmHg
Activity (Osteoblast [12]): 2.07 U
Activity (Osteoclast [41]): Active
Activity (Osteoblast [21]): 2.26 U
Activity (Rattus norvegicus [42]): 0.85 mL
Activity (Rattus norvegicus [43]): 365.2
Activity (Osteoclast [44]): Active
Activity (Osteoclast [45]): Active
Activity (Rattus norvegicus [46]): 109.6 mmHg
Activity (Osteoblast [33]): 2.69 U

C[C@]12CCC(=O)C=C1CC[C@@H]1[C@@H]2[C@@H](O)C[C@@]2(C)[C@H]1CC[C@]2(O)C(=O)COC(=O)CCC(=O)OCCCCOc1no[n+]([O-])c1S(=O)(=O)c1ccccc1
Activity (Mus musculus [1]): Active

— ChEMBL document CHEMBL1139044, “Design and synthesis of furoxan-based nitric oxide-releasing glucocorticoid derivatives with potent anti-inflammatory activity and improved safety” (2007)
